# Source: PubChem BioAssay
# A selection: hits, their analogues and other compounds. The true share with any hit is near 3.1%.
# KCNK3 inh: human KCNK3 channel inhibitors, primary screen, CHO cells, FluxOR thallium flux, B-score; B-score at 10 µM; 0.84% of 340,000 active; Potassium channel subfamily K member 3 (Homo sapiens), O14649; FluxOR fluorescence; hits give low values;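 active = B-score under library mean minus 4 SD, starting fluorescence ratio at most library mean plus 5 SD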;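 also: more negative B-score means stronger inhibition of thallium flux through KCNK3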
# KCNQ1 pot: potentiators or activators of KCNQ1 channel, primary screen, cell-based, thallium flux, high-throughput | B-score at 10 µM | AID 2648, 2010 | 0.35% of 310,000 active | CHO-K1 KCNQ1, thallium flux FluxOR fluorescence; hits give high values;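 active = fluorescence ratio B-score, a plate-corrected score, at least three library SD, with initial intensity B-score within 5 SD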
# Target sequence (P51787 whole entry, looked up): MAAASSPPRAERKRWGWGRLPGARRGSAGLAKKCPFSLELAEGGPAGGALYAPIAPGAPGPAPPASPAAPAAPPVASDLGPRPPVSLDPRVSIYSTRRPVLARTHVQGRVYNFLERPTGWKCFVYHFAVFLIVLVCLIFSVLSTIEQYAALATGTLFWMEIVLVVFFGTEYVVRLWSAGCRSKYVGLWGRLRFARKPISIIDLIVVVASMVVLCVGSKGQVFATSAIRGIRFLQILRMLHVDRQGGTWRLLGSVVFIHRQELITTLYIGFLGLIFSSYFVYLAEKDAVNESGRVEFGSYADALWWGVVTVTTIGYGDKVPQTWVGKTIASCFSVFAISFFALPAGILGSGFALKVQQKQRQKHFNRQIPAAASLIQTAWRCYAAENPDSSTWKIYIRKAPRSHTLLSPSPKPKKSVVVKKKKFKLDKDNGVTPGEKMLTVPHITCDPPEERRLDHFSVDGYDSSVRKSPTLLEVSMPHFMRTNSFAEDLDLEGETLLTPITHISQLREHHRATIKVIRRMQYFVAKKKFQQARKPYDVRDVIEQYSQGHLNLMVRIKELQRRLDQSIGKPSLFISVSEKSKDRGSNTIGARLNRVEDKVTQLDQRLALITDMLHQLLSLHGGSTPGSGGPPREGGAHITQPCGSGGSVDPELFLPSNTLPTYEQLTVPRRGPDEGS
#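 assay system = CHO-K1 cells stably expressing KCNQ1 | medium = assay buffer, equal DMSO in all wells | timing = 37 °C overnight plating, 90-min dark dye load, 20-min compound pretreatment | measured by = kinetic FluxOR thallium fluorescence, 10-s 1-Hz baseline, 110-s post-stimulus read | measure = fluorescence change relative to baseline, converted to B score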
# KCNK9 inh: KCNK9 potassium channel inhibitors, primary screen, HEK293 cells, thallium flux; AID 488922, 2010; FluxOR thallium flux fluorescence; hits give low values; 1.2% of 310,000 active; B-score at 10 µM; Potassium channel subfamily K member 9 (Homo sapiens), Q9NPC2;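 active = ratio B-score over 3 SD below the library mean, with starting fluorescence within 5 SD of its mean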;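 also: negative B-score means less thallium flux so channel inhibition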
# KCNQ1 inh: inhibitors of human KCNQ1 channel, primary screen, cell-based, thallium flux, high-throughput; CHO-K1 KCNQ1, FluxOR thallium flux fluorescence; hits give high values; B-score at 10 µM; 1.3% of 310,000 active; AID 2642, 2010;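 active = compounds whose thallium flux B-score, printed positive for inhibition, exceeds three library SD while starting fluorescence stays within three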;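 also: channel opened by potassium depolarization with thallium stimulus after 20 min compound exposure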
# hERG rescue: hERG rescue from dofetilide block, primary screen, cell-based, CHO-hERG, FluxOR thallium flux, dofetilide IC70; Voltage-gated inwardly rectifying potassium channel KCNH2 (Homo sapiens), Q12809; dofetilide IC70 present; activation (rescue from dofetilide block), less the hit threshold, % at 10 µM; 0.51% of 310,000 active; AID 1511, 2009;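 active = activation above the mean of controls blocked by dofetilide plus 5 SD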;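 also: thallium influx through hERG after potassium depolarization seen as dye fluorescence rise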
# KCNK3 confirm: retest of human KCNK3 channel inhibitors, confirmation, CHO cells, FluxOR thallium flux, triplicate | shares compounds with KCNK3 inh | FluxOR fluorescence; 0% buffer, 100% carvedilol maximal block | ratio percent of control, % at 10 µM | 99% of 2,400 active | AID 651638, 2012;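 active = ratio percent of control, averaged over triplicates, above buffer control mean plus 5 SD, cut at about 64% in these data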;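 also: ratio is the fluorescence rise from min to max over baseline after thallium stimulus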
# KCNK3 noninduced: thallium flux inhibition in non-induced cells, primary screen, counter-screen for KCNK3 inhibitor project, cell-based, non-induced KCNK3 line, FluxOR thallium, triplicate; shares compounds with KCNK3 inh; non-induced KCNK3 parental cells; hits give low values; thallium flux ratio (lower = more inhibition) at 10 µM; 40% of 2,400 active; AID 651747, 2012;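 active = thallium flux ratio, averaged over three wells, more than 5 SD below the buffer control mean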;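 also: host cells are CHO cells without KCNK3 induction; ratio is peak minus trough fluorescence over baseline then normalized to buffer controls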
# * marks the source's active call; other numbers are inactive results; i = inactive; · = no result given.
SMILES,KCNK3 inh,KCNQ1 pot,KCNK9 inh,KCNQ1 inh,hERG rescue,KCNK3 confirm,KCNK3 noninduced
Cc1[nH]c2ccccc2c1SCCNC(=O)c1ccc(Br)o1,-9*,i,i,i,-18,97*,i
Cn1c(SCCOc2ccccc2F)nc2ccccc2c1=O,-13*,i,i,i,-12,110*,i
O=C(O)C(=O)/C(=C\c1cccc2ccccc12)c1ccc2ccccc2n1,-9.1*,i,i,i,-2,137*,i
O=c1c2cn[nH]c2nc(SCc2c(F)cccc2F)n1-c1ccc(Cl)cc1,-9.3*,i,i,i,-22,129*,0.15*
COC1(OC)C(/C=C/c2ccc(C)cc2)C(C#N)(C#N)C1(OC)OC (centres undefined),-10*,i,i,i,-15,133*,0.14*
CCCc1cc(NCCCn2ccnc2)n2nc(C)c(-c3ccccc3)c2n1,-8.8*,i,i,i,-22,109*,0.15*
CCNC(=S)N1CCc2cc(OC)c(OC)cc2C1COc1ccc(F)cc1 (centres undefined),-8.7*,i,i,i,-10,102*,i
O=C(O)c1cc([N+](=O)[O-])ccc1NCc1ccccc1,i,i,i,i,-3,·,·
COc1ccc(CNC(=O)c2ccccc2C(=O)O)cc1,i,i,i,i,-2,·,·
N#C/C(=N\Nc1cccc(C(F)(F)F)c1)C(=O)c1csc(-c2cccnc2)n1,-9.4*,i,i,7*,-32,101*,0.13*
CCOC(=O)N1CCN(S(=O)(=O)c2ccc(C(=O)Nc3sc4c(c3C(N)=O)CCN(CC)C4)cc2)CC1,i,i,i,i,-7,·,·
COc1ccc(/C=C/CN2CCCC(CO)(Cc3cccc(Cl)c3)C2)cc1 (centres undefined),i,i,i,i,-30,·,·
Cc1cccc(NS(=O)(=O)c2c(C)nc3scc(C)n3c2=O)c1,i,i,i,i,-10,·,·
Cc1cccc(NC2=CC(=O)CC(C)(C)C2)c1C,i,i,i,i,-3,·,·
CCOC(=O)c1cc2sccc2n1CC(=O)O,i,i,i,i,-6,·,·
CCOC(=O)c1c(CSCc2ccccc2)oc2ccc(O)c(CN(C)C)c12,-9.3*,i,i,i,-29,123*,i
Cc1nn(C(C)(C)C)c(OC(=O)c2cccs2)c1S(=O)(=O)c1ccccc1,-10*,i,i,i,-15,117*,0.15*
Fc1ccc(-c2nnn(Cc3ccc(F)cc3Cl)n2)cc1,i,i,i,i,-3,·,·
COc1ccc(-c2noc3c2-c2nc(-c4cccc(C)c4)sc2CC3)cc1,i,i,i,i,-14,·,·
Cc1ccc(C)c(OCc2cc(C(=O)N3CCc4sccc4C3)no2)c1,i,i,i,i,-15,·,·
Cc1cccc(OCCCn2c(=O)oc3ccc(C)cc32)c1,-9.3*,i,i,i,-7,94*,i
CCOc1ccc(NC(=O)CN2CCN(C3c4ccccc4-c4ccccc43)CC2)cc1,i,i,i,i,-8,·,·
Cc1sc2ncnc(N3CCC(C(=O)NNC(=O)COc4cccc(C(F)(F)F)c4)CC3)c2c1C,-8.7*,i,i,i,-19,83*,i
